Assay results as given in publication PMC2606940 (The Journal of General Physiology, 2009).
Changes are numbered by the printed parent chain. Where two headings read alike, the source gives them in different places.

Key:
[1] = target: T1, CLC-0 E166H mutant (Torpedo marmorata, UniProt P21564, C212S/E166H); assay type: cell-based; settings: read-out: Apparent affinity (K1/2)
T1 sequence (P21564 1-805 E166H/C212S): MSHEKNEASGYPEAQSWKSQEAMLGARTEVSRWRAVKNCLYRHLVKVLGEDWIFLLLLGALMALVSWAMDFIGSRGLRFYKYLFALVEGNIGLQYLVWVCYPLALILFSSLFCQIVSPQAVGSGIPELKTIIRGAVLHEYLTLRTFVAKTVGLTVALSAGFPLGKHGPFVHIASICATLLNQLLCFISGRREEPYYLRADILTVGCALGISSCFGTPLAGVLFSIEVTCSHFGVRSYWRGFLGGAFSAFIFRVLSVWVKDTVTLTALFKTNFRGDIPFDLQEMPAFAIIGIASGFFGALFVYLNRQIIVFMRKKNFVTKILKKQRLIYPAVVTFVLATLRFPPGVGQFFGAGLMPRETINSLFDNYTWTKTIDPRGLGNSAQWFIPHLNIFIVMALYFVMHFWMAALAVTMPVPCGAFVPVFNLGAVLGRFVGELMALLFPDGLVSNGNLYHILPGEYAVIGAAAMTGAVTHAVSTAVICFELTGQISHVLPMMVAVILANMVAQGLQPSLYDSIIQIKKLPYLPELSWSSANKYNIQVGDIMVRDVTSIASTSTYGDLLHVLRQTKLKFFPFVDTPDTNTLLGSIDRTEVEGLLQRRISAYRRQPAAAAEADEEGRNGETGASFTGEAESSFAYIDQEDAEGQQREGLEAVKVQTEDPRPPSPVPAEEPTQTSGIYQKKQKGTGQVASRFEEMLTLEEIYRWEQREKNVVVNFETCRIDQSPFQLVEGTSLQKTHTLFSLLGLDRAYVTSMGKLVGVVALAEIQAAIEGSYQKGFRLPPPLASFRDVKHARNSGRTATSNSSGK
How it was run: (§1)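 CLC-0 mutants in the C212S background were transfected into HEK293 cells with lipofectamine and recorded 1–3 d later as excised inside-out patches. Both sides held 130 mM NaCl, 5 mM MgCl2, 10 mM HEPES and 1 mM EGTA, pH 7.4. CPA was perfused continuously onto the cytoplasmic face. Steady-state current over the last 10 ms was normalized to bracketing blocker-free controls and fitted to a Langmuir function for K1/2. Values are mean ± SEM of ~4–6 patches.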

[2] = target: T2, CLC-0 E166K mutant (Torpedo marmorata, UniProt P21564, C212S/E166K); assay type: cell-based; settings: for IC50: read-out: Apparent affinity (K1/2)
T2 sequence (P21564 1-805 E166K/C212S): T1 sequence (P21564 1-805 E166H/C212S) with H166K
How it was run: as §1

Row | SMILES | IC50 ([1]; −80 mV) [mM] | IC50 ([1]; −100 mV) [mM] | IC50 ([1]; −120 mV) [mM] | IC50 ([1]; −140 mV) [mM] | IC50 ([1]; −160 mV) [mM] | IC50 ([2]; −80 mV) [mM] | IC50 ([2]; −100 mV) [mM] | IC50 ([2]; −120 mV) [mM] | IC50 ([2]; −140 mV) [mM] | IC50 ([2]; −160 mV) [mM] | IC50 ([1]; −40 mV) [mM] | IC50 ([1]; −60 mV) [mM] | block of current ([2]; 0.3 mM CPA, −160 mV) [%]
1 | CCCCCCCC(=O)O [octanoate] | 29.5 ± 1.3 | 18.4 ± 0.81 | 11.5 ± 0.57 | 7.02 ± 0.4 | 4.57 ± 0.28 | 29.2 ± 0.53 | 21.6 ± 0.54 | 15.4 ± 0.5 | 10.6 ± 0.45 | 7.24 ± 0.33 | – | – | –
2 | O=C(O)COc1ccc(Cl)cc1 [CPA, p-chlorophenoxy acetate] | 2.87 ± 0.15 | 1.45 ± 0.11 | 0.74 ± 0.08 | 0.39 ± 0.05 | 0.21 ± 0.04 | 21.3 ± 0.9 | 15.6 ± 0.7 | 11.3 ± 0.5 | 7.99 ± 0.35 | 5.62 ± 0.27 | 12.4 ± 0.52 | 5.86 ± 0.26 | ~10
